From the RNAGym collection of RNA variant scans (doi:10.1126/science.aae0568) come the findings set out here.

Variants at the floor of the assay were thinned out.

Sequences and labels used below:
B1: tRNA (parent)
chain: GUUCCGUUGGCGUAAUGGUAACGCGUCUCCCUCCUAAGGAGAAGACUGCGGGUUCGAGUCCCGUACGGAACG

In the data set the parent is B1. Nature of the data set: yeast fitness relative to wild type (ratio to wild type); higher = fitter; tRNA-Arg(CCU), competitive growth, 37 C, YPD. The gist of the method: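 Gene amplicons from the start population and from each of six end populations were read by 100-nucleotide paired-end sequencing. Those end populations came from pooled Saccharomyces cerevisiae strains carrying tRNA-Arg(CCU) gene variants at the native locus, competed in YPD at 37°C for 24 hours. Fitness relative to wild type was worked out from changes in genotype frequencies. Genotypes needed ≥ 100 starting reads, and estimates < 0.5 were set to 0.5.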
In the case of G23A G39C A40G, the yeast fitness was at most 0.5. As for G23C C29A A45U, the figure is at most 0.5; as for G23A C33G U35G C60U C62G A69U, at most 0.5; as for G23A C31U G56U A65U G68C, at most 0.5.

With G23A G44C C61G, the yeast fitness is at most 0.5. The result for G23A C29G G68C reads at most 0.5; that for C22U G41A G50A C55G, at most 0.5. The result for G23A C60G G67A reads at most 0.5.

In the case of C22U G56A, the yeast fitness stood at 0.734. The result for C22U U32G C34U A40G A42G C66U reads 0.561. As for G23C A45U G51C, the figure is at most 0.5. The result for G23A A40C C55G reads at most 0.5.

With C22U U35A G52A, the yeast fitness was at most 0.5.

With G23A C31U A69U, the yeast fitness is 0.675.

As for G23C C27A G56A A57U A69U, the yeast fitness is at most 0.5. As for G23C A57G G68A, the figure is 0.859; as for C22U U26A C29U A43C G52C U53A, at most 0.5; as for C22U U32C C46U U54G, 0.593. The result for G23A C30G C33G A36U C46G C55G C61U reads 0.567. As for G23C A45G, the figure is 0.773. As for G23C A45C, the yeast fitness amounted to 0.554.

For the variant G23A C27A, the yeast fitness was 0.821. The result for G23A C30A A37G reads at most 0.5; that for G23A C33G U35G, at most 0.5. G23A C24G U32G: the yeast fitness turned out to be 0.609. As for C22U G48A, the figure is 0.89; as for G23A A43G A70U, 0.648; as for C22U G44C A70U, 0.711. On to C22U G58C C62G G63C, for which the yeast fitness was at most 0.5.

Regarding G23A C33G C46G C66A, the yeast fitness was 0.529. The result for C22U U32C C46G U53G G68C reads 0.544. The result for G23A C33G reads at most 0.5.

Consider G23A C33U, for which the yeast fitness turned out to be 0.547. As for G23A U28C C30A C46U A70U, the figure is at most 0.5; as for G23A C33G A43G A69C, at most 0.5; as for G23C C24U A36G A57U G63A, at most 0.5.

As to G23A C61G, the yeast fitness came out at 0.714. The result for G23A C61A reads 0.539; that for G23A C61U, 0.665; that for G23A G63A A65G, 0.524. The result for G23A C55U reads 0.625; that for C22U G44C G63A, at most 0.5; that for C22U U35C C49U C66U, 0.586. As for G23C A42G G67A, the figure is at most 0.5.

Regarding C22U U32G C34U A40G A70U, the yeast fitness was 0.563. Take G23A C33G C49A U54G A65G: the yeast fitness came to 0.617. The result for G23C A69U reads 0.737. The result for G23C A69C reads 0.612. As for G23C C24A C30G A37C A45U G68C, the figure is at most 0.5.

C22U G48A G56A C60U: the yeast fitness is at most 0.5.

Consider G23C C27G U53C C61A G68A, for which the yeast fitness is at most 0.5. Regarding G23A C33U A69U, the yeast fitness was at most 0.5. As for G23A C29U C30A C46G, the figure is at most 0.5; as for C22U U35C A69C, 0.565; as for G23A G38A G41C G50C C55G, 0.696. As for C22U U28C C29G C33A, the figure is at most 0.5; as for G23C C24G G63C A65U, at most 0.5. The result for G23A C34U A43U G44C reads at most 0.5; that for G23C C24G G50A, 0.585. G23A G58C C61U: the yeast fitness came to 0.554. The result for C22U G63C G68U reads at most 0.5; that for C22U G51C A65U, at most 0.5. Regarding G23C C27G U53C C62A, the yeast fitness amounted to 0.619.

With C22U G50A, the yeast fitness worked out at 0.875. The result for C22U G50C reads 0.818; that for C22U G50U, 0.669; that for G23A U35A A65C, at most 0.5. As for G23C A37C C46G C66U, the figure is at most 0.5; as for C22U U26A C29U G52C, 0.624; as for G23C A70C, 0.73. As for G23A C30G C55U G63A, the figure is 0.582; as for G23A A36U G39C, 0.518. In the case of G23A C55A C61A, the yeast fitness was determined as 0.568. Take C22U U28G A45G: the yeast fitness was at most 0.5.

Regarding C22U U32G C34U A40G C66U, the yeast fitness is 0.647. The result for G23C C27G C31U reads at most 0.5. As for G23A A43G, the figure is 0.684; as for G23A A43C, 0.826; as for G23A A43U, 0.699. In the case of C22U U35C C49U, the yeast fitness is at most 0.5. As for G23A C24U G38C A70C, the figure is at most 0.5; as for G23A A40U C49U C60A G63A, at most 0.5; as for G23A G56C, 0.65. Take G23A G56A: the yeast fitness is 0.924. As for C22U G63C, the figure is 0.67; as for G23A A42C C60U C61G, at most 0.5. The result for G23A A36G reads 0.668; that for G23C C29A G38A, at most 0.5; that for G23C C24A C30G A40U U47A G51C G63A C66A A69U, 0.54.

Turning to G23C C24G C34G U64A, the yeast fitness is at most 0.5. As for C22U G50A G56A, the figure is 0.793.

With G23A A65G, the yeast fitness was 0.907. As for G23A A65C, the figure is 0.816. The result for G23A A65U reads 0.916; that for G23C A37U U47C C60G C66U, at most 0.5; that for C22U U32G C34U A40G C49U C66U, 0.552. As for G23A A36U G39C G50A, the figure is at most 0.5; as for G23A C30A A37G C66U, 0.539. Regarding C22U U26A C49U A65U, the yeast fitness was at most 0.5. As for G23C A43G G58C U64G, the figure is 0.57; as for G23A U47A G58C, 0.596. The result for G23A G50A reads 0.819; that for G23A G50C, 0.58. The result for G23A C27U A65U reads 0.658; that for G23A G38C A40C A43C, at most 0.5; that for G23A C30U C33A G41C A42U, 0.555.

Take G23A C33G G63A: the yeast fitness was found to be 0.594.

G23A C30U A69G A70G: the yeast fitness was at most 0.5. The result for G23A U28A C30U A40U G52C G67A reads 0.63.

G23A A42G A45U G63C U64C: the yeast fitness stood at 0.638.

In the case of G23A G38C, the yeast fitness worked out at 0.599. Regarding G23A G38A, the yeast fitness amounted to 0.643.

With G23A C34A G52C G63C, the yeast fitness is at most 0.5. Turning to G23C A42C U47A C49G, the yeast fitness is at most 0.5. The result for G23A A37G G68A reads 0.682; that for G23A U47C, 0.781; that for G23C C24A C49A U54C, 0.655. For the variant G23A C29G C30G C49A G56C C61U, the yeast fitness was 0.702. The result for G23A C27G C29U G56A reads at most 0.5.

On to G23A C30A, for which the yeast fitness came to 0.792. The result for G23A G63C reads 0.613. As for C22U U47C G52A, the figure is at most 0.5; as for G23C A42U A43G, at most 0.5. As for G23A C49A U59C C62U A65U, the figure is at most 0.5; as for C22U U28C C29G C33A C60A A70C, at most 0.5; as for G23A U35G A70C, at most 0.5.

G23A C33U C34U A40U: the yeast fitness is at most 0.5. On to G23A C49G, for which the yeast fitness amounted to 0.873. With G23A C49A, the yeast fitness came to 0.526. Consider G23A C30U C55A G68C, for which the yeast fitness was at most 0.5. The result for C22U U54C C55A A65G C66U reads at most 0.5; that for G23A C31A G50C C55G, 0.548. As for G23A C46U U59C, the figure is 0.587; as for C22U U32C A65C, 0.701; as for G23A C30A C55U, at most 0.5.

On to G23A C31U G48C C55G A69U, for which the yeast fitness was at most 0.5. In the case of C22U U54G A65G G68U A70C, the yeast fitness is at most 0.5.

On to G23A G48C, for which the yeast fitness came out at 0.759. Regarding C22U G52A, the yeast fitness turned out to be 0.675. The result for G23A C29U C30A reads 0.565; that for G23A U35G G58A, at most 0.5; that for G23C A57G G63C A65U, at most 0.5. The result for G23C A37C G52C C66G A69C reads 0.612.

As to G23A C29A C31G, the yeast fitness was 0.664.

C22U U26A A40G G67C: the yeast fitness was at most 0.5. As to C22U G67A, the yeast fitness turned out to be 0.78. Take C22U G67U: the yeast fitness is 0.808. As for C22U U26C G63U, the figure is at most 0.5; as for C22U G58C, 0.883. On to C22U G58A, for which the yeast fitness worked out at 0.926.

For C22U U28A A37U C61U, the yeast fitness stood at 0.552. G23A C27A A57U: the yeast fitness turned out to be 0.634. The result for G23A U26G C61U A69C reads 0.793; that for G23A A43G U64C, at most 0.5; that for G23C C27U C30U, 0.53.

Take G23A C29A G68A: the yeast fitness is at most 0.5. The result for G23A C60A reads at most 0.5; that for G23C C29G C33U C46U C55U, at most 0.5; that for G23A C33G A43C, at most 0.5.

G23A G25A A40U C61U: the yeast fitness was at most 0.5. The result for G23C C29G A43U G50A A57G reads at most 0.5.

C22U G52A C55A C66U: the yeast fitness came out at 0.526. The result for G23A A45G A69C reads 0.507; that for C22U G56C C60A C62G, 0.523. As for G23C A65G, the figure is 0.587; as for G23C A65C, 0.619; as for C22U U32C C46U U54G A70U, 0.655.
